Source: ChEMBL document CHEMBL4038302, “Fibroblast Activation Protein α Activated Tripeptide Bufadienolide Antitumor Prodrug with Reduced Cardiotoxicity” (J Med Chem, 2017)

Columns and labels:
[1] = target: T1, Prolyl endopeptidase FAP (Homo sapiens, UniProt Q12884); experiment: Prodrug activation assessed as recombinant human FAP-alpha mediated 5-((3S,5R,8R,9S,10S,11S,13R,14S,17R)-3-(2-(4-aminophenyl)acetyl)-11,14-dihydroxy-10,13-dimethyl-12-oxohexadecahydro-1H-cyclopenta[a]phenanthren-17-yl)-2H-pyran-2-one formation by measuring intrinsic clearance at 40 umol/L after 6 hrs by UPLC-MS/MS analysis; details: 40 µM
T1 sequence (Q12884 whole entry): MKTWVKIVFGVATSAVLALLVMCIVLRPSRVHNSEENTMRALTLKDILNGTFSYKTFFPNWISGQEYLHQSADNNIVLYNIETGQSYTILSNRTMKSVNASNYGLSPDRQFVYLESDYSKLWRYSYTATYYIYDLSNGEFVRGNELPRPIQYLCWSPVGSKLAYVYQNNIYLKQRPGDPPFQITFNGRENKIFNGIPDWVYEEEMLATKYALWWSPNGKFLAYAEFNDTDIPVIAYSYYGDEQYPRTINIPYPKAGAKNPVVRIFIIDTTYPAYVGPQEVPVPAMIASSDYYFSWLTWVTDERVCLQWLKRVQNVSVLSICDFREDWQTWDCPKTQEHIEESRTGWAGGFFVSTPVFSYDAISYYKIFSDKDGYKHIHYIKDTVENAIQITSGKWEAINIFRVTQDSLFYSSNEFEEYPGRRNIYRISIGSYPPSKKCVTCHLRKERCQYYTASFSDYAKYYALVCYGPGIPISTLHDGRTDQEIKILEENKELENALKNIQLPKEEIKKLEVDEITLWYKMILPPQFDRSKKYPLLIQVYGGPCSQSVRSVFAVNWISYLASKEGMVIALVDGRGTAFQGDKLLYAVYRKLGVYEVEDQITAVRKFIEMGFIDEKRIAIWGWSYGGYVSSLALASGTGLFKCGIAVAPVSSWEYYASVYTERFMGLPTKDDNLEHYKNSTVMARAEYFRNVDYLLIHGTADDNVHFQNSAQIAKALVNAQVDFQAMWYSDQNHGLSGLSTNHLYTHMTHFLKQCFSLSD

[2] = target: T1, Prolyl endopeptidase FAP; experiment: (§1) Prodrug activation assessed as Vmax for recombinant human FAP-alpha mediated (2S,3S)-((3S,5R,8R,9S,10S,11S,13R,14S,17R)-11,14-dihydroxy-10,13-dimethyl-12-oxo-17-(2-oxo-2H-pyran-5-yl)hexadecahydro-1H-cyclopenta[a]phenanthren-3-yl) 2-amino-3-methylpentanoate formation after 90 mins by UPLC-MS/MS analysis; details: 1.5 h
In short: (§2)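 Prodrug at 0.625–40 μmol/L incubated with rhFAPα at 0.45 μg/mL and internal standard in 0.2 mL PBS, pH 7.4, at 37 °C for 90 min. Quenched with MeCN and spun at 18 000g for 15 min; product measured by UPLC-MS/MS. S50 and Vmax fitted with an allosteric sigmoidal model; CLint = Vmax/S50. Three independent experiments.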

[3] = target: T1, Prolyl endopeptidase FAP; experiment: as §1, with “as” for “as Vmax for”, “formation by measuring intrinsic clearance” for “formation”; details: 1.5 h; in short: as §2
[4] = target: T1, Prolyl endopeptidase FAP; experiment: as §1, with “as” for “as Vmax for”, “2-amino-3-methylpentanoate by measuring concentration of test compound gives half-maximal activity” for “2-amino-3-methylpentanoate”; details: 1.5 h; in short: as §2
[5] = target: T1, Prolyl endopeptidase FAP; experiment: (§3) Prodrug activation assessed as Vmax for recombinant human FAP-alpha mediated (S)-((3S,5R,8R,9S,10S,11S,13R,14S,17R)-11,14-dihydroxy-10,13-dimethyl-12-oxo-17-(2-oxo-2H-pyran-5-yl)hexadecahydro-1H-cyclopenta[a]phenanthren-3-yl) 2-amino-3-phenylpropanoate formation after 90 mins by UPLC-MS/MS analysis; details: 1.5 h; in short: as §2
[6] = target: T1, Prolyl endopeptidase FAP; experiment: Prodrug activation assessed as recombinant human FAP-alpha mediated (S)-((3S,5R,8R,9S,10S,11S,13R,14S,17R)-11,14-dihydroxy-10,13-dimethyl-12-oxo-17-(2-oxo-2H-pyran-5-yl)hexadecahydro-1H-cyclopenta[a]phenanthren-3-yl) 2-amino-3-phenylpropanoate formation at 40 umol/L after 6 hrs in presence of FAP-alpha inhibitor talabostat by UPLC-MS/MS analysis; details: 40 µM
In short: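 Prodrug at 40 μmol/L incubated with rhFAPα at 0.45 μg/mL in 0.2 mL buffer at 37 °C for 6 h, with bufalin at 2 μmol/L as internal standard. Stopped with acetonitrile and spun at 18 000g for 15 min. Released active form measured by UPLC-MS/MS via peak-area ratio against a standard curve of 0.625–40 μmol/L.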

[7] = target: T1, Prolyl endopeptidase FAP; experiment: as §3, with “as” for “as Vmax for”, “2-amino-3-phenylpropanoate by measuring concentration of test compound gives half-maximal activity” for “2-amino-3-phenylpropanoate”; details: 1.5 h; in short: as §2
[8] = target: T1, Prolyl endopeptidase FAP; experiment: as §3, with “as” for “as Vmax for”, “formation by measuring intrinsic clearance” for “formation”; details: 1.5 h; in short: as §2

Structure (SMILES): C[C@]12CC[C@H](OC(=O)Cc3ccc(NC(=O)[C@@H]4CCCN4C(=O)CNC(=O)OCc4ccccc4)cc3)C[C@H]1CC[C@@H]1[C@@H]2[C@H](O)C(=O)[C@]2(C)[C@@H](c3ccc(=O)oc3)CC[C@]12O
- CL [1]: 7070 µL/min/mg

Structure (SMILES): CC[C@H](C)[C@H](NC(=O)[C@@H]1CCCN1C(=O)CNC(=O)OCc1ccccc1)C(=O)O[C@H]1CC[C@@]2(C)[C@H](CC[C@@H]3[C@@H]2[C@H](O)C(=O)[C@]2(C)[C@@H](c4ccc(=O)oc4)CC[C@]32O)C1
- Vmax [2]: 0.014 µmol/min/mg
- CL [3]: 1590 µL/min/mg
- S50 [4]: 8.82 µmol/L

Structure (SMILES): C[C@]12CC[C@H](OC(=O)[C@H](Cc3ccccc3)NC(=O)[C@@H]3CCCN3C(=O)CNC(=O)OCc3ccccc3)C[C@H]1CC[C@@H]1[C@@H]2[C@H](O)C(=O)[C@]2(C)[C@@H](c3ccc(=O)oc3)CC[C@]12O
- Vmax [5]: 0.366 µmol/min/mg
- Drug metabolism [6]: Metabolite_Notdetected
- S50 [7]: 8.64 µmol/L
- CL [8]: 42360 µL/min/mg
